Source: PubChem
T cruzi intra – blocks T. cruzi growth inside host cells. intracellular Trypanosoma cruzi in host cells, plate reader. activity score (inhibition), % at 5.01 µM. 4.9% of 22,000 active. AID 651903; in the data active = activity score above about 55%; inconclusive = no clear call, values can overlap the other calls;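 note: parasites and compound incubated about four days before reading; 0% = median of neutral control wells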
INS-1E ATP HTS – rescue of cytokine-induced death in INS-1E beta cells | INS-1E cytokine-induced death, ATP luminescence, 48 h; normalised: neutral wells 0, positive control 100 | protection from cytokine-induced ATP loss, % at 10 µM | 0.1% of 20,000 active;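 active = mean replicate protection from cytokine-induced ATP loss at least 50% and at least 75% of replicates each reaching 50%; inconclusive = meets only one of the two criteria, mean or replicate share; inactive = fails both the mean and replicate share criteria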
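Material: INS-1E rat cells; Quantity: 8000 cells/well; Buffer or medium: phenol-red-free RPMI with 5% fetal bovine serum; Probe or stimulus: cytokine cocktail of IFN-γ, TNF-α and IL-1β; Compound dosing: single test concentration per compound, delivered by pin transfer; Incubation: 48 h co-treatment, 10 min post-lysis read; Signal: CellTiter-Glo luminescence.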
A1 apoptosis 2 – blocks A1, raising caspase activity | MEF A1-2A-BIM cells, caspase-Glo luminescence, 3 h; percent of clofoctol response, DMSO zero | caspase activation, % (no concentration beside the values) | 24,000 tested, under 10 active | AID 2465; in the data active = caspase activation above about 5.9%; inconclusive = no clear call, values can overlap the other calls; inactive = below about 2.2%
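Evaluation: Caspase-3/7 activity from luminescence increase | Assay system: A1-2A-BIM mouse embryonic fibroblasts | Quantity: 2500 MEF cells/well | Medium: RPMI-1640 plus 10% FBS | Detection: Caspase-Glo 3/7 luminescence, 1 h at room temperature | Dosing: 50 nL compound per well, pinned | Timing: Cells settled overnight, compound exposure 3 h at 37 °C, 5% CO2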
Starred values were filed as active, the others as inactive; ? = inconclusive; nt = no result given. Only a selection was taken, and hits are over-represented in it overall.

SMILES	T cruzi intra	INS-1E ATP HTS	A1 apoptosis 2
C[C@H](CO)N1C[C@H](C)[C@@H](CN(C)CC2CC2)Oc2ccc(NC(=O)Cc3ccccc3)cc2C1=O	nt	nt	1
COc1ccc(NC(=O)Nc2ccc3c(c2)C(=O)N([C@@H](C)CO)C[C@@H](C)[C@@H](CN(C)C(=O)CCCN(C)C)OCCCC[C@H](C)O3)cc1	nt	nt	0
C[C@H]1CN([C@@H](C)CO)C(=O)Cc2cc(NS(=O)(=O)c3ccc(Cl)cc3)ccc2O[C@H]1CN(C)Cc1ccccc1	76*	-5	nt
C[C@@H]1CCCCO[C@@H](CN(C)Cc2ccc(Cl)c(Cl)c2)[C@H](C)CN([C@H](C)CO)C(=O)c2cc(NC(=O)Cc3ccccc3)ccc2O1	nt	nt	0
C[C@H](CO)N1C[C@H](C)[C@@H](CN(C)Cc2ccc(Oc3ccccc3)cc2)Oc2c(NC(=O)C3CC3)cccc2C1=O	48	-25	-1
C[C@@H]1CCCCO[C@H](CN(C)C(=O)C2CCCCC2)[C@@H](C)CN([C@H](C)CO)C(=O)c2cc(NC(=O)Nc3ccc(C(F)(F)F)cc3)ccc2O1	61*	-21	-1
COc1cc(Cl)c(/C=N/NC(=O)CCCCCCC(=O)Nc2ccccc2O)c(Cl)c1OC	-12	3	nt
COc1ccc(O)c(/C=N/NC(=O)c2ccccn2)c1	0	-8	nt
O=C(NO)c1cccc(C(=O)N/N=C/c2ccc(OCCO)cc2)c1	-11	3	nt
C[C@H](CO)N1C[C@H](C)[C@H](CN(C)S(=O)(=O)c2ccccc2)OCCCC[C@H](C)Oc2ccc(NC(=O)Nc3ccccc3)cc2C1=O	nt	nt	0
C[C@H]1CN([C@@H](C)CO)C(=O)Cc2cc(N(C)C)ccc2O[C@H]1CN(C)Cc1ccc(C(=O)Nc2ccccc2N)cc1	62*	32	nt
C[C@@H]1CN([C@@H](C)CO)C(=O)c2cc(NC(=O)c3ccncc3)ccc2O[C@H]1CN(C)C(=O)Nc1ccc(C(F)(F)F)cc1	-8	0	nt
C[C@H]1CN([C@@H](C)CO)C(=O)c2cccc(NC(=O)c3nc4ccccc4s3)c2O[C@H]1CN(C)Cc1ccc(Oc2ccccc2)cc1	68*	-24	0
COc1cccc(S(=O)(=O)N(C)C[C@@H]2Oc3ncc(C#CCN(C)C)cc3C(=O)N([C@H](C)CO)C[C@@H]2C)c1	15	2	0
CC(C)NC(=O)Nc1ccc2c(c1)CC(=O)N([C@H](C)CO)C[C@H](C)[C@H](CN(C)Cc1ccc(C(=O)Nc3ccccc3N)cc1)O2	68*	6	nt
C[C@H]1CN([C@@H](C)CO)C(=O)Cc2cc(NS(=O)(=O)c3ccc(F)cc3)ccc2O[C@@H]1CN(C)Cc1ccc(-c2ccccc2)cc1	71*	-19	0
O=C(NO)c1ccc(C(=O)N/N=C/c2ccoc2)cc1	1	6	0
C[C@@H]1CN([C@H](C)CO)C(=O)c2cccc(NC(=O)c3ccncc3)c2O[C@H]1CN(C)Cc1ccccc1	80*	10	nt
C[C@H](CO)N1C[C@H](C)[C@H](CN(C)S(=O)(=O)c2ccc(F)cc2)Oc2ccc(NS(=O)(=O)c3ccc(F)cc3)cc2C1=O	68*	nt	1
Cc1noc(C)c1S(=O)(=O)Nc1cccc2c1O[C@H](CN(C)C(=O)Nc1ccccc1)[C@H](C)CN([C@@H](C)CO)C2=O	5	5	0
C[C@@H]1CN([C@H](C)CO)C(=O)Cc2cc(NC(=O)Nc3ccc(C(F)(F)F)cc3)ccc2O[C@H]1CN(C)S(=O)(=O)c1ccc(Cl)cc1	33	-62	nt
COc1ccc(S(=O)(=O)Nc2ccc3c(c2)C(=O)N([C@@H](C)CO)C[C@@H](C)[C@H](CN(C)C)OCCCC[C@@H](C)O3)cc1	nt	nt	0
Cc1ccc(S(=O)(=O)N(C)C[C@@H]2OCCCC[C@H](C)Oc3ccc(NC(=O)Nc4cccc5ccccc45)cc3C(=O)N([C@@H](C)CO)C[C@H]2C)cc1	nt	nt	0
C[C@H](CO)N1C[C@H](C)[C@@H](CN(C)Cc2ccccc2)Oc2ccc(NC(=O)Nc3ccc(C(F)(F)F)cc3)cc2CC1=O	nt	nt	0
C[C@@H]1CN([C@H](C)CO)C(=O)c2cccc(NC(=O)C3CCCCC3)c2O[C@@H]1CN(C)Cc1ccc(C(=O)Nc2ccccc2N)cc1	nt	nt	-1
SMILES	T cruzi intra	INS-1E ATP HTS	A1 apoptosis 2
COc1ccc(CN(C)C[C@@H]2Oc3ccc(NC(=O)Nc4cccc5ccccc45)cc3CC(=O)N([C@H](C)CO)C[C@H]2C)cc1	65*	-4	1
COc1ccc(S(=O)(=O)N[C@@H]2CCCN(Cc3cccc(OCCO)c3)C2)cc1	nt	nt	0
O=C(CCCCCC(=O)N/N=C/c1cccnc1Br)NO	nt	nt	0
C[C@@H]1CCCCO[C@@H](CN(C)Cc2ccc(C(F)(F)F)cc2)[C@@H](C)CN([C@H](C)CO)C(=O)c2cc(NC(=O)Nc3ccc(F)cc3)ccc2O1	79*	-4	nt
C[C@H](CO)N1C[C@H](C)[C@H](CN(C)Cc2ccc(-c3ccccc3)cc2)Oc2ccc(NC(=O)Nc3ccc(C(F)(F)F)cc3)cc2CC1=O	65*	-39	nt
C[C@@H]1CN([C@@H](C)CO)C(=O)c2cccc(NC(=O)CCCCCC(=O)Nc3ccccc3N)c2O[C@H]1CN(C)CC1CCCCC1	74*	16	nt
C[C@@H]1CN([C@@H](C)CO)C(=O)c2cccc(NC(=O)Nc3ccc4c(c3)OCO4)c2O[C@@H]1CN(C)Cc1ccc(C(=O)O)cc1	-17	3	nt
CNC[C@H]1Oc2ccc(NC(=O)NC3CCCCC3)cc2CC(=O)N([C@@H](C)CO)C[C@H]1C	-42	26	nt
C[C@H](CO)N1C[C@H](C)[C@H](CN(C)Cc2ccc(C(F)(F)F)cc2)Oc2c(NC(=O)C3CCCCC3)cccc2C1=O	2	-28	nt
O=C(CCCCC(=O)N/N=C/c1c(O)ccc2ccccc12)NO	-4	132*	0
Cc1ccc(S(=O)(=O)Nc2ccc3c(c2)CC(=O)N([C@H](C)CO)C[C@@H](C)[C@@H](CN(C)Cc2ccc(C(F)(F)F)cc2)O3)cc1	61*	-10	nt
COc1ccc(NC(=O)N(C)C[C@@H]2Oc3ccc(NC(=O)Nc4ccc5c(c4)OCO5)cc3C(=O)N([C@@H](C)CO)C[C@H]2C)cc1	-13	12	0
COc1ccc(S(=O)(=O)Nc2ccc3c(c2)CC(=O)N([C@@H](C)CO)C[C@H](C)[C@H](CN(C)Cc2ccc(C(F)(F)F)cc2)O3)cc1	47	-32	1
COC(=O)C(CC#Cc1ccc2c(c1)[C@]1(C(=O)N2)[C@H](C(=O)N2CCCCCCC2)[C@H]2C(=O)O[C@H](c3ccccc3)[C@H](c3ccccc3)N2[C@@H]1c1ccc(O)cc1)C(=O)OC	nt	nt	0
C[C@@H]1CN([C@H](C)CO)C(=O)Cc2cc(NS(=O)(=O)c3cn(C)cn3)ccc2O[C@H]1CN(C)C(=O)Nc1ccccc1	-14	4	1
C[C@@H]1CN([C@H](C)CO)C(=O)Cc2cc(NS(=O)(=O)c3ccc(Cl)cc3)ccc2O[C@H]1CN(C)Cc1ccc2c(c1)OCO2	64*	-6	1
C=CC1c2ccccc2/C=C(C(=O)OC)\C(C(=O)OC)=C/N1Cc1ccc(OC)cc1 (centres undefined)	nt	nt	0
Cc1noc(C)c1S(=O)(=O)N(C)C[C@H]1Oc2ccc(NC(=O)CCCCCC(=O)Nc3ccccc3N)cc2CC(=O)N([C@@H](C)CO)C[C@@H]1C	-30	-9	0
O=C(CCCCCCC(=O)Nc1ccccc1O)N/N=C/c1ccc(O)c2ccccc12	-3	-1	1
